A short description of series [1]: Cytotoxicity against mouse RAW264.7 cells assessed as reduction in cell viability incubated for 3 days by MTS assay. Particulars: time 3 day. The series is classed as cell-based. An outline of the steps: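 Uninfected RAW 264.7 cells were exposed for 3 days to the same compound concentrations used in the MNV assay, then MTS read-out. Viability was expressed as % of untreated cells, and CC₅₀ is the concentration that reduced viable cells by 50%.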
Background: Tetrazolium dyes change colour on reduction, which living cells bring about.

The nature of series [2]: Antiviral activity against murine Norovirus infected in mouse RAW264.7 cells assessed as reduction in virus-induced cytopathic effect incubated for 72 hrs by MTS assay. It counts as functional, cell-based. Particulars: RAW264.7, 72 h. In a few lines: (§1)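 RAW 264.7 cells (1 × 10⁴/well) infected with MNV-1.CW1 at MOI 0.001 alongside a compound dilution series (0.023–50 or 100 µg/mL; 8 concentrations). Incubated 3 days until CPE was complete in untreated infected wells. MTS/PMS added, OD read at 498 nm after 2 h. %CPE reduction taken against uninfected and infected untreated controls; EC₅₀ is 50% protection from CPE.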
On the technique in general: Cytopathic effects are the visible damage that an infection or toxin causes in cultured cells.

The nature of series [3]: Selectivity index, ratio of CC50 for mouse RAW264.7 cells to EC50 for antiviral activity against murine Norovirus infected in mouse RAW264.7 cells. Particulars: read-out: Ratio CC50/EC50. The series is classed as toxicity, cell-based. An outline of the steps:
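Ratio of CC₅₀ (MTS, uninfected RAW 264.7, 3 days) to EC₅₀ (MNV CPE-reduction MTS assay in RAW 264.7, 3 days), calculated as CC₅₀/EC₅₀.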

A short description of series [4]: Inhibition of recombinant Norovirus GII.4 C-terminal His6-tagged RNA-dependent RNA polymerase in Escherichia coli assessed as decrease in GTP incorporation incubated for 10 mins by scintillation counting method.
Series [5] can be described thus: Antiviral activity against murine Norovirus GV.1 infected in mouse RAW264.7 cells assessed as reduction in plaque formation incubated for 48 hrs by qRT-PCR analysis. Particulars: GV.1, RAW264.7, 48 h. It counts as functional, cell-based. (In general: Quantitative PCR measures a nucleic acid by following its amplification.)
Series [6] concerns Norovirus. The series is described as follows: Antiviral activity against human Norovirus. It counts as functional.
A short description of series [7]: Antiviral activity against murine Norovirus infected in mouse RAW264.7 cells assessed as reduction in virus-induced cytopathic effect incubated for 3 days by MTS assay. The series is classed as functional, cell-based. Particulars: RAW264.7, 72 h. An outline of the steps:
as §1

Series [8] relates to Norovirus. As to the kind of experiment: Antiviral activity against human Norovirus infected in BJAB cells assessed as reduction in viral replication incubated for 3 days by qRT-PCR analysi. It counts as functional, cell-based. Particulars: 72 h.
The test system of series [9] is Norovirus. As to the kind of experiment: Antiviral activity against human Norovirus GI.1 infected in human HGT-1 cells assessed as reduction in virus replication incubated for 72 hrs by qRT-PCR analysis. It counts as functional, cell-based. Particulars: GI.1, HGT-1, 72 h. An outline of the steps: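 HGT-1 cells stably carrying the GI.1 HuNoV replicon were seeded at 5,000/well in complete DMEM without G418. Serial compound dilutions were added after 24 h, followed by 72 h incubation and a PBS wash. Intracellular replicon RNA was quantified by qRT-PCR, normalised to β-actin by the Pfaffl method with per-run efficiencies. EC₅₀ is 50% reduction of relative replicon RNA.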

Series [10] can be described thus: Inhibition of human Norovirus RNA-dependent RNA polymerase assessed as decrease in GTP incorporation incubated for 10 mins by scintillation counting method.
Series [11] in a line: Inhibition of mouse Norovirus RNA-dependent RNA polymerase assessed as decrease in GTP incorporation incubated for 10 mins by scintillation counting method.

Bounds are passed on as bounds.

The CC50 is the concentration that lowers cell viability or growth by half. Usually EC50 stands for the concentration giving half of the maximal effect. For `C[C@@]1(O)[C@H](O)[C@@H](CO)O[C@H]1c1ccc2c(N)ncnn12`, the CC50 at 72 h in series [1] turned out to be 23700 nM. Also, the EC50 in series [2] came to 11100 nM. Besides, the selectivity ratio in series [3] was 2.
What is called IC50 is the concentration that gives 50% inhibition. With `Cc1nc(-c2ccccc2)sc1C(=O)Nc1sc2c(c1C#N)CCC2`, the IC50 in [4] worked out at 5000 nM. Moreover, the EC50 in series [5] was found to be 4800 nM.
On to `C[C@@]1(O)[C@H](O)[C@@H](CO)O[C@H]1n1ccc(N)nc1=O`, for which the EC50 came out at 8200 nM in the series on Norovirus [6], 2000 nM in [7] and 300 nM with Norovirus [8].
For `C[C@@]1(O)[C@H](O)[C@@H](CO)O[C@H]1c1cc(Cl)c2c(N)ncnn12`, the CC50 at 72 h in [1] came to 4780 nM. Further, the half-maximal effective concentration (EC50) in series [2] is over 4000 nM.
On to `Nc1ncnn2c([C@@H]3O[C@H](CO)[C@@H](O)[C@H]3O)cc(Br)c12`, for which the CC50 at 72 h in [1] is 450 nM. In addition, the EC50 is 24 nM in series [2] and over 10000 nM with Norovirus [9]. Moreover, the selectivity ratio in series [3] amounted to 19.
`Nc1ncnn2c([C@@H]3O[C@H](CO)[C@@H](O)[C@H]3O)ccc12`: the CC50 at 72 h in series [1] is 140 nM. For the same compound, the concentration for a half-maximal effect (EC50) turned out to be 7 nM in series [2] and 15 nM in the series with Norovirus [9]. For the same compound, the selectivity ratio in series [3] is 20.
In the series with Norovirus [6], `NC(=O)c1ncn([C@@H]2O[C@H](CO)[C@@H](O)[C@H]2O)n1` [RIBAVIRIN] displayed an EC50 of 43000 nM.
The same measure, in the same setting: as for `C[C@@]1(F)[C@H](O)[C@@H](CO)O[C@H]1n1ccc(N)nc1=O`, the figure is 3200 nM.
As to `Nc1ncnn2c([C@@H]3O[C@H](CO)[C@@H](O)[C@H]3O)cc(I)c12`, in [1], the CC50 at 72 h came to 780 nM. In addition, the concentration giving a half-maximal response (EC50) was 35 nM in series [2] and over 10000 nM with Norovirus [9]. For the same compound, the selectivity ratio in series [3] turned out to be 22.
On to `O=C(O)c1[nH]nnc1-c1ccccc1`, for which the IC50 in [4] was 9200 nM. The EC50 in series [5] came to 34500 nM.
Turning to `Cc1ccc(C(=O)Nc2ccc(S(=O)(=O)O)c3cc(S(=O)(=O)O)cc(S(=O)(=O)O)c23)cc1NC(=O)c1cccc(NC(=O)Nc2cccc(C(=O)Nc3cc(C(=O)Nc4ccc(S(=O)(=O)O)c5cc(S(=O)(=O)O)cc(S(=O)(=O)O)c45)ccc3C)c2)c1` [SURAMIN], the figures for the concentration for half-maximal inhibition (IC50) in series [10] and in [11] were 25 nM and 70 nM, respectively.
In the case of `Nc1ncnn2c([C@H]3O[C@@H](CO)[C@H](O)[C@@H]3O)ccc12`, the CC50 at 72 h in series [1] is over 100000 nM. Besides, the concentration for a half-maximal effect (EC50) in series [2] is over 100000 nM.
On to `O=C(Nc1cccc(C(=O)Nc2ccc(S(=O)(=O)O)c3cc(S(=O)(=O)O)cc(S(=O)(=O)O)c23)c1)Nc1cccc(C(=O)Nc2ccc(S(=O)(=O)O)c3cc(S(=O)(=O)O)cc(S(=O)(=O)O)c23)c1`, for which the IC50 in [10] is 71 nM; in series [11], 200 nM.
Regarding `Nc1ncnn2c([C@@H]3O[C@H](CO)[C@@H](O)[C@H]3O)cc(Cl)c12`, the 50% cytotoxic concentration (CC50) at 72 h in series [1] was over 10 nM. Also, the EC50 in series [2] was 7 nM; with Norovirus [9], over 10000 nM. In series [3], the selectivity ratio was over 1.
Regarding `C[C@H](NP(=O)(N[C@@H](C)C(=O)OCc1ccccc1)OC[C@H]1O[C@@H](c2cc(Cl)c3c(N)ncnn23)[C@H](O)[C@@H]1O)C(=O)OCc1ccccc1`, in series [1], the CC50 at 72 h was over 10000 nM. For the same compound, in series [2], the half-maximal effective concentration (EC50) is over 10000 nM.
In the case of `Nc1ncnc2c1c(Cl)cn2[C@@H]1O[C@H](CO)[C@@H](O)[C@H]1O`, the CC50 at 72 h in series [1] was 2530 nM. Further, the EC50 in [2] is over 2000 nM.
For `Nc1ncnn2c([C@H]3O[C@@H](CO)[C@H](O)[C@@H]3O)cc(Cl)c12` the same measures were over 100000 nM and over 100000 nM.

Values taken from ChEMBL document CHEMBL4680252, “Anti-norovirus activity of C7-modified 4-amino-pyrrolo[2,1-f][1,2,4]triazine C-nucleosides” (Eur J Med Chem, 2020).
